Data: ChEMBL document CHEMBL1157556, “Synthesis and biological screening of a combinatorial library of beta-chlorovinyl chalcones as anticancer, anti-inflammatory and antimicrobial agents” (Bioorg Med Chem, 2010)
≈ marks a conversion by molar mass, not a printed value.

Tests used:
THP-1 [1] = experiment: Antiinflammatory activity in human THP1 cells assessed as inhibition of LPS-induced IL6 release at 10 uM after 24 hrs by ELISA; type: functional; conditions: THP-1, 24 h
Method in brief: (§1)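 THP-1 cells grown in RPMI 1640 with 10% FBS, penicillin and streptomycin, then PMA-differentiated. Compounds in 0.5% DMSO preincubated 30 min at 37 °C before LPS (E. coli 0127:B8) stimulation. TNF-α and IL-6 release measured by kit per the manufacturer (BD Biosciences). Percent inhibition calculated relative to control. Dexamethasone 1 µM as reference.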

Proteus vulgaris [2] = experiment: Antibacterial activity against Proteus vulgaris MTCC 1771 after 24 hrs; type: functional; conditions: MTCC 1771, 24 h
Method in brief: (§2)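 Agar well diffusion on Mueller Hinton agar seeded with 0.1 mL of a 10⁵ cfu/mL suspension in 0.85% saline. Compounds dissolved in DMSO, final concentrations 25–250 µg/mL, 0.1 mL loaded per 6 mm well. DMSO (1%) control; tetracycline (10 µg/mL) reference. Duplicate plates incubated 24 h at 37 °C. Inhibition zone read in mm. MIC taken as lowest concentration giving complete growth inhibition.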

PANC-1 = experiment: Anticancer activity against human PANC1 cells at 10 uM after 48 hrs by propidium iodide fluorescence assay; type: functional
Method in brief: (§3)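 Propidium iodide DNA-fluorescence assay. Seeding 3000–7500 cells/well, 24 h recovery at 37 °C in 5% CO₂. Compounds in 0.1% DMSO added to triplicate wells at 10 µM. Flavopiridol 700 nM and gemcitabine 500 nM as reference inhibitors. Plates frozen at −80 °C for 24 h, thawed to room temperature, fluorescence read at excitation 530 nm and emission 620 nm. Percent cytotoxicity calculated.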

ACHN = experiment: Anticancer activity against human ACHN cells at 10 uM after 48 hrs by propidium iodide fluorescence assay; type: functional; method in brief: as §3
Proteus vulgaris [3] = experiment: Antibacterial activity against Proteus vulgaris MTCC 1771 at 50 ug/ml after 24 hrs agar diffusion method; type: functional; conditions: MTCC 1771, 24 h, read-out: IZ; method in brief: as §2
Escherichia coli [4] = experiment: Antibacterial activity against Escherichia coli MTCC 1650 after 24 hrs; type: functional; conditions: MTCC 1650, 24 h; method in brief: as §2
Bacillus subtilis [5] = experiment: Antibacterial activity against Bacillus subtilis MTCC 1789 after 24 hrs; type: functional; conditions: MTCC 1789, 24 h; method in brief: as §2
Escherichia coli [6] = experiment: Antibacterial activity against Escherichia coli MTCC 1650 at 50 ug/ml after 24 hrs agar diffusion method; type: functional; conditions: MTCC 1650, 24 h, read-out: IZ; method in brief: as §2
Klebsiella pneumoniae [7] = experiment: Antibacterial activity against Klebsiella pneumoniae NCIM 2957 after 24 hrs; type: functional; conditions: NCIM 2957, 24 h; method in brief: as §2
Calu-1 = experiment: Anticancer activity against human Calu1 cells at 10 uM after 48 hrs by propidium iodide fluorescence assay; type: functional; method in brief: as §3
Bacillus subtilis [8] = experiment: Antibacterial activity against Bacillus subtilis MTCC 1789 at 50 ug/ml after 24 hrs agar diffusion method; type: functional; conditions: MTCC 1789, 24 h, read-out: IZ; method in brief: as §2
THP-1 [9] = experiment: Cytotoxicity against human THP1 cells assessed as CCK8 release at 10 uM after 24 hrs by ELISA; type: cell-based; conditions: thp-1, 24 h
Method in brief: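 Same THP-1 cytokine-assay cells, with compounds in 0.5% DMSO and LPS stimulation, were scored in parallel for cytotoxicity by CCK-8.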

Staphylococcus aureus [10] = experiment: Antibacterial activity against Staphylococcus aureus MTCC 96 after 24 hrs; type: functional; conditions: MTCC 96, 24 h; method in brief: as §2
HCT-116 = experiment: Anticancer activity against human HCT116 cells at 10 uM after 48 hrs by propidium iodide fluorescence assay; type: functional; method in brief: as §3
THP-1 [11] = experiment: Antiinflammatory activity in human THP1 cells assessed as inhibition of LPS-induced TNFalpha release at 10 uM after 24 hrs by ELISA; type: functional; conditions: THP-1, 24 h; method in brief: as §1
Aspergillus flavus = experiment: Antifungal activity against Aspergillus flavus MTCC 2501 at 100 ug/ml after 48 hrs agar diffusion method; type: functional; conditions: for zone of inhibition at 100 µg/mL: MTCC 2501, 48 h, read-out: IZ
Method in brief: (§4)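 Fungal spore suspensions in sterile distilled water adjusted to 10⁶ cfu/mL; 0.1 mL spread on Sabouraud dextrose agar. Wells of 6 mm filled with 0.1 mL compound dilution in DMSO. DMSO (1%) control; nystatin (30 µg/mL) reference. Duplicate plates incubated at 28 °C for 48 h. Activity read as inhibition zone diameter in mm.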

NCI-H460 = experiment: Anticancer activity against human H460 cells at 10 uM after 48 hrs by propidium iodide fluorescence assay; type: functional; method in brief: as §3
Penicillium chrysogenum = experiment: Antifungal activity against Penicillium chrysogenum MTCC 1996 at 100 ug/ml after 48 hrs agar diffusion method; type: functional; conditions: for zone of inhibition at 100 µg/mL: MTCC 1996, 48 h, read-out: IZ; method in brief: as §4
Klebsiella pneumoniae [12] = experiment: Antibacterial activity against Klebsiella pneumoniae NCIM 2957 at 50 ug/ml after 24 hrs agar diffusion method; type: functional; conditions: NCIM 2957, 24 h, read-out: IZ; method in brief: as §2
Trichoderma viride = experiment: Antifungal activity against Trichoderma viride MTCC 167 at 100 ug/ml after 48 hrs agar diffusion method; type: functional; conditions: for zone of inhibition at 100 µg/mL: MTCC 167, 48 h, read-out: IZ; method in brief: as §4
Candida albicans = experiment: Antifungal activity against Candida albicans MTCC 227 at 100 ug/ml after 48 hrs agar diffusion method; type: functional; conditions: MTCC 227, 48 h, read-out: IZ; method in brief: as §4
Aspergillus niger = experiment: Antifungal activity against Aspergillus niger MTCC 1781 at 100 ug/ml after 48 hrs agar diffusion method; type: functional; conditions: for zone of inhibition at 100 µg/mL: MTCC 1781, 48 h, read-out: IZ; method in brief: as §4
Staphylococcus aureus [13] = experiment: Antibacterial activity against Staphylococcus aureus MTCC 96 at 50 ug/ml after 24 hrs agar diffusion method; type: functional; conditions: MTCC 96, 24 h, read-out: IZ; method in brief: as §2

Compound | inhibition at 10 µM (THP-1 [1]) | MIC (Proteus vulgaris [2]) | Activity (PANC-1) | Activity (ACHN) | zone of inhibition at 50 µg/mL (Proteus vulgaris [3]) | MIC (Escherichia coli [4]) | MIC (Bacillus subtilis [5]) | zone of inhibition at 50 µg/mL (Escherichia coli [6]) | MIC (Klebsiella pneumoniae [7]) | Activity (Calu-1) | zone of inhibition at 50 µg/mL (Bacillus subtilis [8]) | Activity (THP-1 [9]) | MIC (Staphylococcus aureus [10]) | Activity (HCT-116) | inhibition at 10 µM (THP-1 [11]) | zone of inhibition at 100 µg/mL (Aspergillus flavus) | Activity (NCI-H460) | zone of inhibition at 50 µg/mL (Klebsiella pneumoniae [12]) | zone of inhibition at 100 µg/mL (Trichoderma viride) | zone of inhibition at 100 µg/mL (Aspergillus niger) | other results
COc1ccc(C(=O)/C=C/C=C(\Cl)c2ccc(F)cc2)c(OC)c1 | 44% | 50 µg/mL (≈ 144 µM) | 23% | 30% | 16 mm | 50 µg/mL (≈ 144 µM) | 50 µg/mL (≈ 144 µM) | 11 mm | 50 µg/mL (≈ 144 µM) | 36% | 10 mm | 0% | 50 µg/mL (≈ 144 µM) | 14% | 0% | 10 mm | 26% | – | – | – | –
COc1ccc(C(=O)/C=C/C=C(\Cl)c2ccc(Cl)cc2)cc1 | 95% | 50 µg/mL (≈ 150 µM) | 30% | 35% | – | 50 µg/mL (≈ 150 µM) | 50 µg/mL (≈ 150 µM) | – | 50 µg/mL (≈ 150 µM) | 32% | – | 28% | 50 µg/mL (≈ 150 µM) | 29% | 67% | 12 mm | 33% | 10 mm | 12 mm | 13 mm | zone of inhibition at 100 µg/mL (Penicillium chrysogenum): 12 mm; zone of inhibition at 100 µg/mL (Candida albicans): 10 mm
COc1ccc(C(=O)/C=C/C=C(\Cl)c2ccc(OC)cc2OC)c(OC)c1 | 27% | 50 µg/mL (≈ 129 µM) | 23% | 26% | 13 mm | 50 µg/mL (≈ 129 µM) | 50 µg/mL (≈ 129 µM) | – | 50 µg/mL (≈ 129 µM) | 24% | – | 0% | 50 µg/mL (≈ 129 µM) | 29% | 0% | – | 18% | – | – | 13 mm | –
COc1ccc(C(=O)/C=C/C=C(\Cl)c2ccc(Cl)cc2)c(OC)c1 | 43% | 50 µg/mL (≈ 138 µM) | 32% | 37% | 18 mm | 50 µg/mL (≈ 138 µM) | 50 µg/mL (≈ 138 µM) | 10 mm | 50 µg/mL (≈ 138 µM) | 32% | 14 mm | 0% | 50 µg/mL (≈ 138 µM) | 26% | 0% | 12 mm | 21% | 15 mm | 12 mm | 14 mm | zone of inhibition at 50 µg/mL (Staphylococcus aureus [13]): 13 mm; zone of inhibition at 100 µg/mL (Penicillium chrysogenum): 14 mm
CN(C)[C@@H]1C(O)=C(C(N)=O)C(=O)[C@@]2(O)C(O)=C3C(=O)c4c(O)cccc4[C@@](C)(O)[C@H]3C[C@@H]12 [TETRACYCLINE] | – | – | – | – | 16 mm | – | – | 15 mm | – | – | 18 mm | – | – | – | – | – | – | 20 mm | – | – | zone of inhibition at 50 µg/mL (Staphylococcus aureus [13]): 18 mm
COc1ccc(C(=O)/C=C/C=C(\Cl)c2ccc(Br)cc2)cc1 | 97% | 50 µg/mL (≈ 132 µM) | 25% | 39% | – | 50 µg/mL (≈ 132 µM) | 50 µg/mL (≈ 132 µM) | – | 50 µg/mL (≈ 132 µM) | 29% | – | 30% | 50 µg/mL (≈ 132 µM) | 20% | 66% | 8 mm | 20% | 11 mm | 8 mm | – | zone of inhibition at 50 µg/mL (Staphylococcus aureus [13]): 12 mm; zone of inhibition at 100 µg/mL (Penicillium chrysogenum): 12 mm
COc1ccc(C(=O)/C=C/C=C(\Cl)c2cccc(Cl)c2)cc1 | 3% | 50 µg/mL (≈ 150 µM) | 18% | 22% | 15 mm | 50 µg/mL (≈ 150 µM) | 50 µg/mL (≈ 150 µM) | 10 mm | 50 µg/mL (≈ 150 µM) | 20% | 15 mm | 35% | 50 µg/mL (≈ 150 µM) | 31% | 1% | 8 mm | 26% | 17 mm | 11 mm | – | zone of inhibition at 50 µg/mL (Staphylococcus aureus [13]): 13 mm
COc1ccc(C(=O)/C=C/C=C(\Cl)c2ccc(OC)cc2OC)cc1 | 40% | 50 µg/mL (≈ 139 µM) | 7% | 33% | – | 50 µg/mL (≈ 139 µM) | 50 µg/mL (≈ 139 µM) | 10 mm | 50 µg/mL (≈ 139 µM) | 7% | 12 mm | 35% | 50 µg/mL (≈ 139 µM) | 0% | 0% | 10 mm | 15% | – | 12 mm | 11 mm | –
NYSTATIN | – | – | – | – | – | – | – | – | – | – | – | – | – | – | – | – | – | – | – | – | inhibition zone (IZ) (Penicillium chrysogenum): 14 mm; inhibition zone (IZ) (Trichoderma viride): 12 mm; inhibition zone (IZ) (Aspergillus niger): 13 mm; inhibition zone (IZ) (Aspergillus flavus): 16 mm
